The target of assay [1] is T1, Asparagine synthetase [glutamine-hydrolyzing] (Homo sapiens, UniProt P08243).
T1 sequence (P08243 whole entry): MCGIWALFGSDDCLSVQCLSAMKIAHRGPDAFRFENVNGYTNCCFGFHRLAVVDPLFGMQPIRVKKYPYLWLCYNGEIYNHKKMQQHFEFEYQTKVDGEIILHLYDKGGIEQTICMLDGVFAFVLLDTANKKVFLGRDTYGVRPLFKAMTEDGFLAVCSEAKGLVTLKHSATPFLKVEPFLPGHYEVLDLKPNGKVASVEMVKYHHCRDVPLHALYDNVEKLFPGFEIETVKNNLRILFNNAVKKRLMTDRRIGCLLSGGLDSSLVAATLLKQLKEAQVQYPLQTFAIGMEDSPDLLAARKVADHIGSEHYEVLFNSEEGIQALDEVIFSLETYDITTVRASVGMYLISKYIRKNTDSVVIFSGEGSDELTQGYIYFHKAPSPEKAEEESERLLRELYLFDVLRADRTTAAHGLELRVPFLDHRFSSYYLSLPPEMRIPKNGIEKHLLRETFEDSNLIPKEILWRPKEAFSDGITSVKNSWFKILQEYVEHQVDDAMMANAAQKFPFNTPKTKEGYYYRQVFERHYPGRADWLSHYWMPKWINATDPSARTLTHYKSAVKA
As to the kind of experiment: Inhibition of human recombinant ASNS expressed in Sf9 cells assessed as overall inhibition constant for glutamine dependent production of inorganic pyrophosphate by spectrophotometry analysis.

Assay [2] addresses T1, Asparagine synthetase [glutamine-hydrolyzing]. As to the kind of experiment: Inhibition of human recombinant ASNS expressed in Sf9 cells assessed as assessed as overall inhibition constant for ammonia dependent production of inorganic pyrophosphate by spectrophotometry analysis. A digest of the protocol: (§1)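 PPi formation was coupled to NADH loss at 340 nm over 20 min. Progress curves at fixed inhibitor levels were fitted, and Ki was taken from k versus [I] with Ka 0.1 mM. Duplicates.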

Assay [3] has the same target. The assay is described as follows: Inhibition of human recombinant ASNS expressed in Sf9 cells assessed as assessed as initial inhibition constant for ammonia dependent production of inorganic pyrophosphate by spectrophotometry analysis. A digest of the protocol:
as §1

The target is the same in assay [4]. As to the kind of experiment: Inhibition of human recombinant ASNS expressed in Sf9 cells assessed as initial inhibition constant for glutamine dependent production of inorganic pyrophosphate by spectrophotometry analysis.
The subject of assay [5] is MOLT-4. As to the kind of experiment: Cytotoxicity against human ASNase-resistant MOLT4 cells assessed as cell viability at 0.13 mM after 48 hrs by MTS assay in absence of ASNase. The format is functional, cell-based. A digest of the protocol: (§2)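 MOLT-4R cells grown in RPMI 1640 with 10% heat-inactivated FBS and penicillin-streptomycin at 37°C under 5% CO2. Cells were exposed to 10-1000 µM inhibitor, with or without 1 U/mL ASNase, for 48 h. Read-out was MTS at 490 nm, as titer relative to untreated cells at t=0; mean ± SD of triplicates.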
For orientation: Formazan colour is commonly taken as a measure of viable cells.

The test system of assay [6] is MOLT-4. As to the kind of experiment: Cytotoxicity against human ASNase-resistant MOLT4 cells assessed as cell viability at 250 uM after 48 hrs by MTS assay in presence of ASNase. The format is functional, cell-based. The method, boiled down: as §2
The test system of assay [7] is MOLT-4. As to the kind of experiment: Cytotoxicity against human ASNase-sensitive MOLT4 cells assessed as cell viability at 130 uM after 48 hrs by MTS assay. The format is functional, cell-based. The method, boiled down: (§3)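 The ASNase-sensitive MOLT-4S line was kept in RPMI 1640 with 10% heat-inactivated FBS and penicillin-streptomycin at 37°C, 5% CO2. They were incubated 48 h with 10-1000 µM compound and no ASNase. Viability was measured by MTS (OD 490) relative to t=0 cell number; mean ± SD of triplicates.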

For assay [8], the system named is MOLT-4. As to the kind of experiment: Cytotoxicity against human ASNase-resistant MOLT4 cells assessed as cell viability at >500 uM after 48 hrs by MTS assay in absence of ASNase.
Assay [9] deals with MOLT-4. The assay is described as follows: Cytotoxicity against human ASNase-resistant MOLT4 cells assessed as cell viability after 48 hrs by MTS assay in absence of ASNase. The assay is classed as functional, cell-based. The method, boiled down:
as §2

For assay [10], the system named is MOLT-4. As to the kind of experiment: Cytotoxicity against human ASNase-sensitive MOLT4 cells assessed as cell viability at 250 to 500 uM after 48 hrs by MTS assay. The assay is classed as functional, cell-based. A digest of the protocol: as §3
Assay [11] relates to MOLT-4. As to the kind of experiment: Cytotoxicity against human ASNase-resistant MOLT4 cells assessed as cell viability after 48 hrs by MTS assay in absence of ASNase relative to sulfoximine 1.
Assay [12] has as its system MOLT-4. The assay is described as follows: Cytotoxicity against human ASNase-resistant MOLT4 cells assessed as cell viability at 130 uM after 48 hrs by MTS assay in presence of ASNase. The assay is classed as functional, cell-based. A digest of the protocol: as §2
Assay [13] deals with MOLT-4. The assay is described as follows: Cytotoxicity against human ASNase-resistant MOLT4 cells assessed as cell viability at 0.06 mM after 48 hrs by MTS assay in absence of ASNase. The assay is classed as functional, cell-based. The method, boiled down:
as §2

In assay [14] the test system is MOLT-4. The assay is described as follows: Cytotoxicity against human ASNase-resistant MOLT4 cells assessed as cell viability at 0.06 mM after 48 hrs by MTS assay in presence of ASNase. The assay is classed as functional, cell-based. A digest of the protocol: as §2

The values below come from ChEMBL document CHEMBL2150922, “A sulfoximine-based inhibitor of human asparagine synthetase kills L-asparaginase-resistant leukemia cells” (Bioorg Med Chem, 2012).

The source made the active and inactive calls. The rule behind the calls is not given here.

A word on the Ki: it is a measure of affinity in units of concentration, obtained from inhibition or displacement.

Take `C[S+]([O-])(C[C@H](N)C(=O)O)=NP(=O)(O)OC[C@H]1O[C@@H](n2cnc3c(N)ncnc32)[C@H](O)[C@@H]1O` (mixture of isomers): the Ki worked out at 24 nM in assay [1], 2.5 nM in assay [2], 280 nM in assay [3] and 1000 nM in assay [4].

Consider `C[S+]([O-])(CCN)=NP(=O)(O)OC[C@H]1O[C@@H](n2cnc3c(N)ncnc32)[C@H](O)[C@@H]1O` (mixture of isomers), for which the inhibitory constant (Ki) in [1] came to 8 nM; in assay [2] it was 33 nM; in assay [3], 450 nM; in [4] it was 490 nM. Besides, the result with MOLT-4 [5], in the assay on MOLT-4 [6], in the assay on MOLT-4 [7], in the assay on MOLT-4 [8], in the assay on MOLT-4 [10] and in the assay with MOLT-4 [12] was Active. The Activity entry in the assay with MOLT-4 [9] was “Dose-dependent effect”. In addition, the “fold change (FC)” value with MOLT-4 [11] turned out to be 7. Moreover, the outcome in the assay with MOLT-4 [13] and with MOLT-4 [14] was inactive.

Consider `C[S+]([O-])(CCC(=O)O)=NP(=O)(O)OC[C@H]1O[C@@H](n2cnc3c(N)ncnc32)[C@H](O)[C@@H]1O` (mixture of isomers), for which the inhibitory constant (Ki) in assay [1] turned out to be 840 nM; in assay [2] it was 310 nM; in [3], 3040 nM; in [4], 4500 nM.
